High-throughput results as filed in PubChem.
PHOSPHO1 block – inhibitors of human PHOSPHO1 phosphatase; Q8TCT1; recombinant PHOSPHO1, absorbance phosphatase assay; inhibition, % at 13.3 µM; hit rate 1.1% among 290,000; AID 1565; in the data active means inhibition above about 60%
APOBEC3A inh – inhibitors of human APOBEC3A DNA deaminase. recombinant A3A, FAM/TAMRA ssDNA deamination fluorescence. inhibition, % at 20 µM. hit rate 0.41% among 330,000. P31941. AID 493011;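 active means at least 40% inhibition at 20 µM here, with at most 30% in a related deaminase screen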;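 further: plate controls were A3A with DMSO for no effect and wells lacking A3A enzyme for full effect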
pCIP destab – compounds decreasing mouse p/CIP protein stability; decrease of EGFP signal, % at 10 µM; AID 1984; F442A p/CIP-EGFP cells, EGFP fluorescence, 16 h; Q05BA5; hit rate 0.01% among 290,000;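 active means EGFP signal decrease of at least 30% at 10 µM or well 3 SD below plate mean, unless failing retest; inactive means the rest, including hits failing retest or dose response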
Target sequence (Q05BA5 1-1403): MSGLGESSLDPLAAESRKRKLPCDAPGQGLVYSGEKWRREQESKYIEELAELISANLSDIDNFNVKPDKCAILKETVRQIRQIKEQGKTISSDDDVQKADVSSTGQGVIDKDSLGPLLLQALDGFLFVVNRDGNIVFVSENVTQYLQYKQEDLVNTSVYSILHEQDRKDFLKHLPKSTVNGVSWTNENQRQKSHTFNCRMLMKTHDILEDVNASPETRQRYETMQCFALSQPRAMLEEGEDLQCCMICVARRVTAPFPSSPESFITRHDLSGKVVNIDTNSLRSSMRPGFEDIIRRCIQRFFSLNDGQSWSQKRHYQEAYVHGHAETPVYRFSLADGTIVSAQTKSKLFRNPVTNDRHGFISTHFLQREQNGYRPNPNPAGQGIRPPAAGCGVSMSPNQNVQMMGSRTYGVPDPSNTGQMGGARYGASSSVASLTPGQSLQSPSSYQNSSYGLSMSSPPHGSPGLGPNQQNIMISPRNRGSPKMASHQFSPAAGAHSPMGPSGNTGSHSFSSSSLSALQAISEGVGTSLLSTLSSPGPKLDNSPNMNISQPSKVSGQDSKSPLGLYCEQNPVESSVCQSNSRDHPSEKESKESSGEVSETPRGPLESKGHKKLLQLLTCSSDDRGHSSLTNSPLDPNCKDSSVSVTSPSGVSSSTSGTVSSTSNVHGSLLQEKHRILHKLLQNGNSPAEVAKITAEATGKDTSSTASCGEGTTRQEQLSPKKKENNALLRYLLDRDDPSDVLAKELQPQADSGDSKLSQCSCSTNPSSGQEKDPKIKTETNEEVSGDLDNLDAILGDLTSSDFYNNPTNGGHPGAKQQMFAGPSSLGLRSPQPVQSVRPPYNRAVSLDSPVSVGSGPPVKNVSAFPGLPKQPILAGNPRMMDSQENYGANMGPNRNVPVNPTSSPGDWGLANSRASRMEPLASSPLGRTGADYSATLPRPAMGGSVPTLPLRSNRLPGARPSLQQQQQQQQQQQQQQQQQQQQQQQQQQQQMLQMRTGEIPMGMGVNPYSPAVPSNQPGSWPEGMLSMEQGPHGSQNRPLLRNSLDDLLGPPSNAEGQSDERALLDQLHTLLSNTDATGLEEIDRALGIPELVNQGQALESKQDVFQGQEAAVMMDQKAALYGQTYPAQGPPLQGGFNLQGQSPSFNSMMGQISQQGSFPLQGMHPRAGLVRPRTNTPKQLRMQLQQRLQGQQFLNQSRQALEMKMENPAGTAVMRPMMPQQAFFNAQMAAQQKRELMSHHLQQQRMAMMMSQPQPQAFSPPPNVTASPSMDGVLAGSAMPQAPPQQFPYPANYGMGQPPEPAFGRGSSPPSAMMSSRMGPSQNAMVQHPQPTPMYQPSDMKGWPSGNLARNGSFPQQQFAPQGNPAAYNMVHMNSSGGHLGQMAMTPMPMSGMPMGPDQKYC
A3G deaminase – APOBEC3G (human) deaminase inhibition; hit rate 0.28% among 330,000; inhibition, % at 20 µM; recombinant A3G, ssDNA deamination FAM/TAMRA fluorescence; Q9HC16; AID 493012;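 active means inhibition of at least 40% at 20 µM, with no more than 30% in the related APOBEC3A deaminase screen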;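 further: plate controls were DMSO wells with A3G for no effect and wells lacking A3G enzyme for full effect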
TbMetRS inhib – blocks T. brucei methionyl-tRNA synthetase activity; purified T. brucei MetRS, ATP depletion, Kinase-Glo luminescence; inhibition, % at 11.9 µM; hit rate 0.4% among 360,000; AID 624268;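 active means inhibition above a per-plate cutoff of the control wells' mean inhibition plus 3 SD, cut at about 5.5% in these data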;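 further: 0% = DMSO wells median and 100% = median of wells with control inhibitor compound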
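Dosing: 11.9 µM compound single dose, 0.9% DMSO; Assay system: purified T. brucei MetRS enzyme; Measured by: Kinase-Glo luciferase luminescence reporting remaining unconsumed ATP; Schedule: 15 min plus 2 h at 25 °C.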
A3A conf – confirmation of human APOBEC3A DNA deaminase inhibitors; inhibition, % at 20 µM; shares compounds with APOBEC3A inh; recombinant A3A, ssDNA deaminase UDG fluorescence assay; hit rate 63% among 1,400;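 active means inhibition reaching a set limit, 80% of the first screen's cutoff, at 20 µM in any replicate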;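 further: plate controls were DMSO wells with A3A for no effect and wells lacking A3A enzyme for full effect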
UDG A3A counter – counter-screen for APOBEC3A inhibitors: UDG. UDG counterscreen, FAM/TAMRA uracil oligo fluorescence. 1,000 tested, under 10 active. inhibition, % at 20 µM. shares compounds with APOBEC3A inh; call rule not given here
An asterisk follows results filed as active; . = no result given; + = active, no number. Shown are actives, neighbours in structure and some others; about 1.8% of the full set was active somewhere.

SMILES | PHOSPHO1 block | APOBEC3A inh | pCIP destab | A3G deaminase | TbMetRS inhib | A3A conf | UDG A3A counter
CC(=O)NC(CC(=O)NC1CCCCCC1)c1ccccc1 (stereo not given) | -17.2 | 45.5* | -18.5 | -4.1 | -0.9 | 32.3* | -1.6
COc1ccc(C(=O)NC(C)c2nnc(SCc3ccc(Cl)c(Cl)c3)n2C)cc1 (stereo not given) | 81.7* | 56.8* | -10.7 | 16.0 | -1.1 | 60.4* | -2.0
Cc1cn(CC(=O)N2CCN(c3ccccn3)CC2)c(=O)[nH]c1=O | . | . | . | . | -0.2 | . | .
CC1=NOC(=O)/C1=C\c1ccc(-c2ccc(Br)cc2C(=O)O)o1 | -67.3 | 53.4* | 10.3 | 16.1 | 0.1 | + | 4.7
Cc1c(Cl)cccc1NC(=O)CNC(=O)c1ccc2c(c1)OCCO2 | . | 51.4* | . | 8.5 | -0.5 | 40.9* | 1.9
Cc1ccc(/C=C/S(=O)(=O)NCC(=O)OCC(=O)Nc2c(F)cccc2F)cc1 | . | 54.9* | . | 11.1 | -0.5 | 1.2 | .
COC(=O)C1=C(C)N(Cc2ccccc2)C(=NCCCCO)N[C@H]1c1ccccc1 | -52.4 | 51.5* | -7.7 | 18.7 | . | 74.6* | 6.0
CC(C)C1C(=O)N(Cc2cn(CCC3OCCO3)nn2)CCS(=O)(=O)N1Cc1ccc(-c2ccc(Cl)cc2)cc1 (stereo not given) | . | . | . | . | -0.2 | . | .
COC(=O)c1cccc(N2C(=O)c3ccccc3S2(=O)=O)c1 | 92.1* | 40.3* | -8.4 | 19.3 | 0.1 | 1.0 | .
CCN1CCN(C(=O)c2ccc(Cl)c(S(=O)(=O)N3CCOCC3)c2)CC1 | 53.7 | 40.6* | 8.1 | 11.9 | -0.2 | 14.0* | 2.3
CN(N=O)c1ccc(CC2CCc3ccccc32)cc1 (stereo not given) | . | . | . | . | 0.0 | . | .
COC(=O)c1cc(S(=O)(=O)NCc2ccc(F)cc2)cn1C | 17.6 | 0.3 | 2.4 | 0.8 | 0.5 | . | .
C/C=C(/C)C(=O)Nc1cccc(C2=NOC3(C2)C[C@@H](C(N)=O)N(C(=O)CC(c2ccccc2)c2ccccc2)C3)c1 (stereo not given in full) | 35.3 | 1.1 | -6.7 | -11.5 | -0.2 | . | .
O=C(Cn1cnc2sc3c(c2c1=O)CCCC3)NCC(=O)Nc1ccccc1F | 26.1 | -1.4 | 4.8 | -3.0 | -0.2 | . | .
Brc1ccccc1-c1nnc2sc(-c3ccc4c(c3)OCCO4)nn12 | 0.2 | -3.9 | 6.8 | -12.9 | 0.1 | . | .
CCOc1ccc2oc(C(=O)NCC(C)(C)CN(C)C)c(C)c2c1 | -3.7 | 6.3 | -11.3 | 2.9 | -0.5 | . | .
COc1ccc(OCc2nn3c(-c4cccc(OC)c4)nnc3s2)cc1 | 17.9 | 2.4 | -13.3 | -4.0 | -0.8 | . | .
CCc1ccc(NS(=O)(=O)c2ccc(C)c(C(=O)N3CCOCC3)c2)cc1 | 17.4 | 74.5* | 3.6 | 14.8 | 0.1 | 90.7* | -5.2
O=C1Cc2cccc(=O)c(O)c2C(=O)O1 | . | . | . | . | -0.1 | . | .
COc1ccc(NC(C)=[N+](C)CCNS(=O)(=O)c2ccc(Cl)cc2)cc1 | -23.1 | 46.0* | -5.7 | 14.5 | 0.1 | 28.7 | .
Cc1cccc(S(=O)(=O)NNC(=O)Cc2cccn2C)c1 | -44.7 | 58.3* | -6.5 | -8.0 | 0.5 | -1.6 | 2.2
CCN(CC)S(=O)(=O)c1cccc(C(=O)Nc2ccc(S(=O)(=O)NC3=NCCCCC3)cc2)c1 | . | 55.1* | . | 3.2 | -0.5 | 7.4 | .
CCC(C)c1ccccc1NC(=O)c1cc(C)no1 (stereo not given) | 26.1 | -3.1 | -4.4 | -2.4 | -0.7 | . | .
COc1ccc2nc(NCc3ccccc3)[nH]c2c1 | 15.4 | -0.1 | 5.6 | -8.0 | 1.3 | . | .
C=CCn1c(CNC(=O)c2cccs2)nnc1SCC(=O)c1ccc(Br)cc1 | 0.1 | 1.2 | 0.6 | -1.9 | 0.8 | . | .
SMILES | PHOSPHO1 block | APOBEC3A inh | pCIP destab | A3G deaminase | TbMetRS inhib | A3A conf | UDG A3A counter
COc1cccc(NC(=O)CN(C)C(=O)c2cccc(S(=O)(=O)Nc3ccc(C)cc3)c2)c1 | . | -4.2 | . | -5.7 | -0.1 | . | .
COc1ccc(N(CC(=O)N2CCc3ccccc3C2)S(C)(=O)=O)cc1Cl | -1.3 | 47.2* | 3.7 | 6.1 | -0.3 | 12.5 | .
Cc1ccc(C2C(C#N)=C(N)Oc3cc(N)ccc32)cc1 (stereo not given) | -1.0 | -1.3 | 2.0 | -0.1 | -0.1 | . | .
COc1ccc(-n2nc(C(=O)NCC(=O)NCc3ccc(F)cc3)c3ccccc3c2=O)c(OC)c1 | -1.4 | . | -2.3 | . | -0.2 | . | .
O=S(=O)(Nc1ccon1)c1ccc(Br)s1 | 18.5 | 76.0* | -13.6 | -4.8 | -0.2 | -2.0 | -2.6
O=C(CN(C(=O)CNS(=O)(=O)c1ccccc1)c1ccc(F)cc1)NCc1ccco1 | 34.8 | 1.4 | -5.0 | -2.8 | -0.5 | . | .
COn1c(-c2ccccc2)nc2c1CCc1nonc1-2 | 15.3 | 54.0* | 3.7 | -0.2 | -1.2 | -7.4 | -2.4
O=C(c1cc([N+](=O)[O-])ccc1N1CCOCC1)N1CCN(c2ccc([N+](=O)[O-])cc2)CC1 | . | 56.1* | . | 6.5 | -0.3 | 5.0 | .
O=C(CSc1nnc(NC(=O)c2ccccc2)s1)NCc1ccco1 | 42.6 | 2.5 | -1.8 | -1.7 | -0.3 | . | .
O=C(OCC(=O)N1CCc2ccccc2C1)c1ccc(F)cc1Cl | . | -3.6 | . | -6.9 | -0.2 | . | .
Cc1ccc(-c2noc(-c3cc(C(C)(C)C)nn3Cc3ccccc3)n2)cc1 | -6.3 | -3.0 | -0.5 | -6.6 | -0.1 | . | .
C=CCn1c(CNC(=O)c2cccs2)nnc1SCC(=O)Nc1ccc(C(=O)O)cc1 | 90.4* | 48.5* | 2.8 | 5.8 | -0.5 | 4.2 | .
c1ccc(CSc2nnc(-c3c[nH]c4ccccc34)o2)cc1 | -28.6 | -5.8 | -9.1 | -8.6 | 0.7 | . | .
CCc1cccc(NC(=O)CN(C)S(=O)(=O)c2cnc[nH]2)c1 | 50.0 | -2.4 | 4.6 | -0.6 | -0.3 | . | .
CCOC(=O)C1=C(COC(=O)/C=C/c2ccco2)NC(=O)NC1C (stereo not given) | . | 48.0* | . | 4.9 | -0.6 | 44.5* | 3.6
CCOc1ccccc1CSc1nc2ccccc2[nH]1 | -3.5 | -0.6 | 0.2 | -1.4 | 0.2 | . | .
CCCCSc1nc2c(cc1C#N)CCC2 | 7.1 | -0.6 | -6.3 | -6.7 | -0.3 | . | .
COc1ccc2oc(C(=O)OCC(=O)Nc3ccc(NC(C)=O)cc3)c(C)c2c1 | . | 46.6* | . | 2.2 | -0.3 | 0.3 | .
Cc1ccc(S(=O)(=O)NCC(=O)OCC(=O)NC(=O)NC2CCCC2)cc1 | 24.1 | 0.9 | 0.4 | -0.5 | -0.7 | . | .
COC(=O)C1=C(C)N(Cc2ccccc2)C(=NCCc2cccnc2)N[C@H]1c1ccc(Br)cc1 | . | 44.9* | . | 11.9 | 0.7 | 54.3* | 2.1
